Measurements: ChEMBL document CHEMBL5058577, “EUbOPEN Chemogenomics Library 2 (Multiplex)” (2022)

Test system: U2OS
Assay: Multiplex assay against U2OS
Type: toxicity, cell-based
Conditions: human
Outline: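 Phenotypes for tubulin, mitochondrial mass and membrane permeability are expressed as per cents of healthy-nucleus cells. Cells were stained live at seeding with Hoechst33342, BioTracker Green Microtubule Cytoskeleton Dye, MitoTracker Red and Annexin V Alexa Fluor 680, then imaged after compound addition on a CQ1 microscope at 37°C and 5% CO2. Machine-learning gating in CellPathfinder separated Hoechst high-intensity objects from normal cells, divided normal cells by nuclear state (healthy, pyknosed, fragmented) and divided pyknosed cells into mitotic or apoptotic.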

[1] = 12 h, 1 µM, compound concentration 1 uM, replicate 1
[2] = 12 h, 1 µM, compound concentration 1 uM, replicate 2
[3] = 12 h, 10 µM, compound concentration 10 uM, replicate 1
[4] = 12 h, 10 µM, compound concentration 10 uM, replicate 2
[5] = 24 h, 1 µM, compound concentration 1 uM, replicate 1
[6] = 24 h, 1 µM, compound concentration 1 uM, replicate 2
[7] = 24 h, 10 µM, compound concentration 10 uM, replicate 1
[8] = 24 h, 10 µM, compound concentration 10 uM, replicate 2
[9] = 48 h, 1 µM, compound concentration 1 uM, replicate 1
[10] = 48 h, 1 µM, compound concentration 1 uM, replicate 2
[11] = 48 h, 10 µM, compound concentration 10 uM, replicate 1
[12] = 48 h, 10 µM, compound concentration 10 uM, replicate 2

In the case of `COc1ccccc1N1CCN(C[C@@H](C(=O)NC(C)(C)C)c2ccccc2)CC1.Cl.Cl`, the “Population Apoptotic (%)” value [1] is reported as 73%, the “Population Fragmented Nuclei (%)” value [1] is reported as 29% and the “Population Healthy Nuclei (%)” value [1] is reported as 65%. For the same molecule, the “Population Hoechst High Intensity Objects (%)” value [1] was 2%, the “Population Membrane Permeable-Phenotype (%)” value [1] was 5% and the “Population Mitochondria Different-Phenotype (%)” value [1] was 3%. The “Population Mitotic Cells (%)” value [1] was 26%, the “Population Normal (%)” value [1] was 97% and the “Population Pyknosed Nuclei (%)” value [1] was 5%. For the same molecule, the “Population Tubulin-Different-Phenotype (%)” value [1] was 1%, the “Total Cell Count” value [1] was 281 and the “Population Apoptotic (%)” value [2] was 66%. The “Population Fragmented Nuclei (%)” value [2] was 14%, the “Population Healthy Nuclei (%)” value [2] was 80% and the “Population Hoechst High Intensity Objects (%)” value [2] was 1%. For the same molecule, the “Population Membrane Permeable-Phenotype (%)” value [2] was 7%, the “Population Mitochondria Different-Phenotype (%)” value [2] was 2% and the “Population Mitotic Cells (%)” value [2] was 33%. For the same molecule, the “Population Normal (%)” value [2] was 98%, the “Population Tubulin-Different-Phenotype (%)” value [2] was 3% and the “Total Cell Count” value [2] was 114. The “Population Apoptotic (%)” value [3] was 46%, the “Population Fragmented Nuclei (%)” value [3] was 35% and the “Population Healthy Nuclei (%)” value [3] was 49%. For the same molecule, the “Population Hoechst High Intensity Objects (%)” value [3] was 3%, the “Population Membrane Permeable-Phenotype (%)” value [3] was 41% and the “Population Mitochondria Different-Phenotype (%)” value [3] was 41%. For the same molecule, the “Population Mitotic Cells (%)” value [3] was 53%, the “Population Normal (%)” value [3] was 96% and the “Population Pyknosed Nuclei (%)” value [3] was 14%. For the same molecule, the “Population Tubulin-Different-Phenotype (%)” value [3] was 41%, the “Total Cell Count” value [3] was 226 and the “Population Apoptotic (%)” value [4] was 50%. For the same molecule, the “Population Fragmented Nuclei (%)” value [4] was 17%, the “Population Healthy Nuclei (%)” value [4] was 66% and the “Population Hoechst High Intensity Objects (%)” value [4] was 0%. The “Population Membrane Permeable-Phenotype (%)” value [4] was 49%, the “Population Mitochondria Different-Phenotype (%)” value [4] was 56% and the “Population Mitotic Cells (%)” value [4] was 50%. For the same molecule, the “Population Normal (%)” value [4] was 99%, the “Population Pyknosed Nuclei (%)” value [4] was 15% and the “Population Tubulin-Different-Phenotype (%)” value [4] was 64%. For the same molecule, the “Total Cell Count” value [4] was 102, the “Population Apoptotic (%)” value [5] was 68% and the “Population Fragmented Nuclei (%)” value [5] was 29%. The “Population Healthy Nuclei (%)” value [5] was 62%, the “Population Hoechst High Intensity Objects (%)” value [5] was 3% and the “Population Membrane Permeable-Phenotype (%)” value [5] was 7%. The “Population Mitochondria Different-Phenotype (%)” value [5] was 1%, the “Population Mitotic Cells (%)” value [5] was 32% and the “Population Normal (%)” value [5] was 96%. The “Population Pyknosed Nuclei (%)” value [5] was 8%, the “Population Tubulin-Different-Phenotype (%)” value [5] was 3% and the “Total Cell Count” value [5] was 320. The “Population Apoptotic (%)” value [6] was 80%, the “Population Fragmented Nuclei (%)” value [6] was 16% and the “Population Healthy Nuclei (%)” value [6] was 75%. The “Population Membrane Permeable-Phenotype (%)” value [6] was 5%, the “Population Mitochondria Different-Phenotype (%)” value [6] was 6% and the “Population Mitotic Cells (%)” value [6] was 20%. The “Population Tubulin-Different-Phenotype (%)” value [6] was 2%, the “Total Cell Count” value [6] was 129 and the “Population Apoptotic (%)” value [7] was 61%. The “Population Fragmented Nuclei (%)” value [7] was 38%, the “Population Healthy Nuclei (%)” value [7] was 42% and the “Population Hoechst High Intensity Objects (%)” value [7] was 5%. For the same molecule, the “Population Membrane Permeable-Phenotype (%)” value [7] was 20%, the “Population Mitochondria Different-Phenotype (%)” value [7] was 33% and the “Population Mitotic Cells (%)” value [7] was 38%. The “Population Normal (%)” value [7] was 94%, the “Population Pyknosed Nuclei (%)” value [7] was 18% and the “Population Tubulin-Different-Phenotype (%)” value [7] was 25%. The “Total Cell Count” value [7] was 235, the “Population Apoptotic (%)” value [8] was 70% and the “Population Fragmented Nuclei (%)” value [8] was 20%. The “Population Healthy Nuclei (%)” value [8] was 63%, the “Population Membrane Permeable-Phenotype (%)” value [8] was 39% and the “Population Mitochondria Different-Phenotype (%)” value [8] was 61%. For the same molecule, the “Population Mitotic Cells (%)” value [8] was 29%, the “Population Pyknosed Nuclei (%)” value [8] was 15% and the “Population Tubulin-Different-Phenotype (%)” value [8] was 52%. The “Total Cell Count” value [8] was 113, the “Population Apoptotic (%)” value [9] was 78% and the “Population Fragmented Nuclei (%)” value [9] was 21%. For the same molecule, the “Population Healthy Nuclei (%)” value [9] was 66%, the “Population Hoechst High Intensity Objects (%)” value [9] was 2% and the “Population Membrane Permeable-Phenotype (%)” value [9] was 5%. The “Population Mitochondria Different-Phenotype (%)” value [9] was 1%, the “Population Mitotic Cells (%)” value [9] was 22% and the “Population Normal (%)” value [9] was 97%. The “Population Pyknosed Nuclei (%)” value [9] was 11%, the “Population Tubulin-Different-Phenotype (%)” value [9] was 1% and the “Total Cell Count” value [9] was 452. The “Population Apoptotic (%)” value [10] was 83%, the “Population Fragmented Nuclei (%)” value [10] was 16% and the “Population Healthy Nuclei (%)” value [10] was 72%. The “Population Hoechst High Intensity Objects (%)” value [10] was 4%, the “Population Membrane Permeable-Phenotype (%)” value [10] was 7% and the “Population Mitochondria Different-Phenotype (%)” value [10] was 2%. For the same molecule, the “Population Mitotic Cells (%)” value [10] was 16%, the “Population Normal (%)” value [10] was 95% and the “Population Tubulin-Different-Phenotype (%)” value [10] was 4%. For the same molecule, the “Total Cell Count” value [10] was 162, the “Population Apoptotic (%)” value [11] was 58% and the “Population Fragmented Nuclei (%)” value [11] was 33%. The “Population Healthy Nuclei (%)” value [11] was 44%, the “Population Hoechst High Intensity Objects (%)” value [11] was 4% and the “Population Membrane Permeable-Phenotype (%)” value [11] was 28%. For the same molecule, the “Population Mitochondria Different-Phenotype (%)” value [11] was 30%, the “Population Mitotic Cells (%)” value [11] was 41% and the “Population Normal (%)” value [11] was 95%. The “Population Pyknosed Nuclei (%)” value [11] was 21%, the “Population Tubulin-Different-Phenotype (%)” value [11] was 21% and the “Total Cell Count” value [11] was 271. The “Population Apoptotic (%)” value [12] was 96%, the “Population Fragmented Nuclei (%)” value [12] was 18% and the “Population Healthy Nuclei (%)” value [12] was 58%. For the same molecule, the “Population Hoechst High Intensity Objects (%)” value [12] was 8%, the “Population Membrane Permeable-Phenotype (%)” value [12] was 43% and the “Population Mitochondria Different-Phenotype (%)” value [12] was 29%. For the same molecule, the “Population Mitotic Cells (%)” value [12] was 4%, the “Population Normal (%)” value [12] was 91% and the “Population Pyknosed Nuclei (%)” value [12] was 22%. For the same molecule, the “Population Tubulin-Different-Phenotype (%)” value [12] was 35% and the “Total Cell Count” value [12] was 121.
